Laboratory results from ChEMBL document CHEMBL1157547, “Structural basis for selective inhibition of purine nucleoside phosphorylase from Schistosoma mansoni: kinetic and structural studies” (Bioorg Med Chem, 2010).

Legend:
[1] = molecular target: T1, Purine nucleoside phosphorylase (Homo sapiens, UniProt P00491); test: Inhibition of human purine nucleoside phosphorylase
T1 sequence (P00491 whole entry): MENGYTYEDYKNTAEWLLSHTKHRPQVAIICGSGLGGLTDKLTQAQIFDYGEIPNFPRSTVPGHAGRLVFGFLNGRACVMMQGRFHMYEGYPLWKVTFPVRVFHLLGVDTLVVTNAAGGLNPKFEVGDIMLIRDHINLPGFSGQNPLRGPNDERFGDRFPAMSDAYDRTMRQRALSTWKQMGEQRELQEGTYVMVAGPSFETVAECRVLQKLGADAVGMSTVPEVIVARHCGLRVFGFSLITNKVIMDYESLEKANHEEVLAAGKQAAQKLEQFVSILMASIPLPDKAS

[2] = Inhibition of Schistosoma mansoni purine nucleoside phosphorylase
Method in brief: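 Coupled spectrophotometric assay with 5 nM SmPNP (as monomer) in 50 mM potassium phosphate, pH 7.4, with 10 uM inosine and xanthine oxidase 40 milliunits/mL. Uric acid formation read at 293 nm, 25°C, in triplicate. IC50 obtained from rates at six or more inhibitor concentrations. Values are means of at least three independent experiments.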

[3] = Selectivity ratio of IC50 for human purine nucleoside phosphorylase to IC50 for Schistosoma mansoni purine nucleoside phosphorylase

IC50 [1] | IC50 [2] | Ratio IC50 [3] | Compound
 | 1400 nM |  | Nc1nc2c(Cc3ccccc3)c[nH]c2c(=O)[nH]1
100 nM | 3000 nM | 0.033 | Nc1nc2c(Cc3ccncc3)c[nH]c2c(=O)[nH]1
270 nM | 150 nM | 1.8 | CC(C)c1ccc(Cc2c[nH]c3c(=O)[nH]c(N)nc23)cc1
200 nM | 800 nM | 0.25 | Nc1nc2c(Cc3cccnc3)c[nH]c2c(=O)[nH]1 [PELDESINE]

More lines, now with the values behind:

Compound | IC50 [1] | IC50 [2] | Ratio IC50 [3]
Nc1nc2c(ccn2[C@H]2O[C@@H](CO)[C@H](O)[C@@H]2O)c(=S)[nH]1 | 315000 nM | 95000 nM | 3.3
Nc1nc2c(Cc3cccc(Cl)c3)c[nH]c2c(=O)[nH]1 | 50 nM | 500 nM | 0.1
Nc1nc2c(Cc3ccccn3)c[nH]c2c(=O)[nH]1 | 23 nM | 7000 nM | 0.003
Nc1nc2c(Cc3ccc(OCc4ccccc4)cc3)c[nH]c2c(=O)[nH]1 | 300 nM | 500 nM | 0.6
Nc1ncnc2c1ccn2[C@H]1O[C@@H](CO)[C@H](O)[C@@H]1O | 300000 nM | 200000 nM | 1.5
O=c1nc[nH]c2c([C@H]3O[C@@H](CO)[C@H](O)[C@@H]3O)[nH]nc12 | 300000 nM | 47000 nM | 6.4
